Active and inactive are the calls of the source. The calls are words filed in the database; no cut-off is given here.
Legend:
[1] = tested on: DU-145; experiment: Induction of apoptosis in human DU145 cells assessed as increase in intracellular reactive oxygen species at 2.5 to 5 uM after 24 hrs in presence of N-acetyl cysteine by DCFDA dye based spectrofluorometer; assay type: functional, cell-based
[2] = tested on: DU-145; experiment: Induction of mitochondrial membrane potential loss in human DU145 cells after 24 hrs by flow cytometry; assay type: functional, cell-based
[3] = tested on: DU-145; experiment: Induction of mitochondrial membrane potential loss in human DU145 cells at 1.25 uM after 24 hrs by flow cytometry (reference value: 5.39%); assay type: functional
[4] = Cytotoxicity against human PC3 cells assessed as cell growth inhibition after 48 hrs by MTT assay; assay type: functional, cell-based; conditions: PC-3, 48 h
In short: (§1)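 Cell lines (NCCS) grown in DMEM or RPMI with 10% FBS and antibiotic-antimycotic at 37 °C, 5% CO2, 90% humidity. Cells seeded at 3-5×10^3 per well, treated 48 h with serial dilutions in medium beside vehicle control. Medium replaced with MTT (0.5 mg/mL) for 4 h, absorbance read at 570 nm. IC50 taken from concentration-response curves; sunitinib served as reference.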

[5] = tested on: DU-145; experiment: Induction of apoptosis in human DU145 cells assessed as necrotic cells at 2.5 uM after 24 hrs by Annexin V-FITC/propidium iodide staining based flow cytometry (reference value: 2.14%); assay type: functional
[6] = Cell cycle arrest in human DU145 cells assessed as accumulation at G2/M phase at 2.5 uM after 24 hrs by propidium iodide staining-based flow cytometry (reference value: 29.66%); assay type: functional; conditions: DU-145
In short: (§2)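 Compound given to DU145 at 2.5 and 5.0 μM for 24 h alongside untreated cells. Cells harvested, PBS-washed, fixed in ice-cold 70% ethanol, then stained 30 min at 37 °C in the dark with propidium iodide (50 μg/mL) plus RNase A (20 μg/mL) in 0.1% Triton X-100. About 10000 events per sample read by flow cytometry; a representative of three independent experiments is shown.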

[7] = Cytotoxicity against human BT549 cells assessed as cell growth inhibition after 48 hrs by MTT assay; assay type: functional, cell-based; conditions: BT-549, 48 h; in short: as §1
[8] = tested on: DU-145; experiment: Induction of apoptosis in human DU145 cells assessed as necrotic cells at 1.25 uM after 24 hrs by Annexin V-FITC/propidium iodide staining based flow cytometry (reference value: 2.14%); assay type: functional
[9] = tested on: DU-145; experiment: Induction of morphological changes in human DU145 cells assessed as apoptotic body formation at 1.25 to 5 uM after 48 hrs by acridine orange/ethidium bromide-dual staining based fluorescence microscopic method; assay type: functional, cell-based
In short: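 DU145 plated at 1×10^6 cells/mL, treated at several concentrations and kept 48 h at 37 °C in 5% CO2. Equal volumes of acridine orange and ethidium bromide (10 μg/mL) added, and cells imaged within 10 min by fluorescence microscopy (excitation 488 nm, emission 550 nm) at 200x.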

[10] = tested on: DU-145; experiment: Induction of apoptosis in human DU145 cells after 24 hrs by Annexin V-FITC/propidium iodide staining based flow cytometry; assay type: functional, cell-based
[11] = tested on: DU-145; experiment: Induction of apoptosis in human DU145 cells assessed as early apoptotic cells at 1.25 uM after 24 hrs by Annexin V-FITC/propidium iodide staining based flow cytometry (reference value: 2.14%); assay type: functional
[12] = Cytotoxicity against human RWPE1 cells assessed as cell growth inhibition after 48 hrs by MTT assay; assay type: toxicity, cell-based, RWPE-1
[13] = Cell cycle arrest in human DU145 cells assessed as accumulation at sub G1 phase at 2.5 uM after 24 hrs by propidium iodide staining-based flow cytometry (reference value: 0.65%); assay type: functional; conditions: DU-145; in short: as §2
[14] = Cytotoxicity against human DU145 cells assessed as cell growth inhibition after 48 hrs by MTT assay; assay type: functional, cell-based; conditions: DU-145, 48 h; in short: as §1
[15] = tested on: DU-145; experiment: Induction of apoptosis in human DU145 cells assessed as increase in Bax level after 48 hrs by Western blot analysis; assay type: functional, cell-based
[16] = tested on: DU-145; experiment: Induction of mitochondrial membrane potential loss in human DU145 cells at 2.5 uM after 24 hrs by flow cytometry (reference value: 5.39%); assay type: functional
[17] = Cell cycle arrest in human DU145 cells assessed as accumulation at S phase at 2.5 uM after 24 hrs by propidium iodide staining-based flow cytometry (reference value: 10.3%); assay type: functional; conditions: DU-145; in short: as §2
[18] = Cell cycle arrest in human DU145 cells assessed as accumulation at G2/M phase after 24 hrs by propidium iodide staining-based flow cytometry; assay type: functional; conditions: DU-145; in short: as §2
[19] = tested on: DU-145; experiment: Induction of apoptosis in human DU145 cells assessed as viable cells at 2.5 uM after 24 hrs by Annexin V-FITC/propidium iodide staining based flow cytometry (reference value: 90.32%); assay type: functional; conditions: DU-145, 24 h, read-out: Activity
[20] = tested on: DU-145; experiment: Induction of apoptosis in human DU145 cells assessed as increase in cytochrome c level after 48 hrs by Western blot analysis; assay type: functional, cell-based
[21] = tested on: DU-145; experiment: Induction of apoptosis in human DU145 cells assessed as condensation of nucleus at 2.5 to 5 uM after 48 hrs by DAPI staining based fluorescence microscopic method; assay type: functional, cell-based
In short: (§3)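 DU145 treated for 48 h, PBS-washed, permeabilized with 0.1% Tween 20 for 10 min and stained with 1 μM DAPI. Nuclear morphology of control and treated cells viewed by fluorescence microscopy (excitation 359 nm, emission 461 nm) at 200x.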

[22] = tested on: DU-145; experiment: Induction of apoptosis in human DU145 cells assessed as increase in cleaved PARP level after 48 hrs by Western blot analysis; assay type: functional, cell-based
[23] = Cytotoxicity against human HeLa cells assessed as cell growth inhibition after 48 hrs by MTT assay; assay type: functional, cell-based; in short: as §1
[24] = tested on: DU-145; experiment: Induction of apoptosis in human DU145 cells assessed as late apoptotic cells at 2.5 uM after 24 hrs by Annexin V-FITC/propidium iodide staining based flow cytometry (reference value: 5.4%); assay type: functional
[25] = Cell cycle arrest in human DU145 cells assessed as accumulation at G0/G1 phase at 5 uM after 24 hrs by propidium iodide staining-based flow cytometry (reference value: 62.81%); assay type: functional; conditions: DU-145; in short: as §2
[26] = tested on: DU-145; experiment: Induction of apoptosis in human DU145 cells assessed as formation of pyknotic nuclei at 2.5 to 5 uM after 48 hrs by DAPI staining based fluorescence microscopic method; assay type: functional, cell-based; in short: as §3
[27] = tested on: DU-145; experiment: Induction of apoptosis in human DU145 cells assessed as late apoptotic cells at 5 uM after 24 hrs by Annexin V-FITC/propidium iodide staining based flow cytometry (reference value: 5.4%); assay type: functional
[28] = tested on: DU-145; experiment: Induction of apoptosis in human DU145 cells assessed as necrotic cells at 5 uM after 24 hrs by Annexin V-FITC/propidium iodide staining based flow cytometry (reference value: 2.14%); assay type: functional
[29] = Cell cycle arrest in human DU145 cells assessed as accumulation at sub G1 phase at 5 uM after 24 hrs by propidium iodide staining-based flow cytometry (reference value: 0.65%); assay type: functional; conditions: DU-145; in short: as §2
[30] = tested on: DU-145; experiment: Induction of apoptosis in human DU145 cells assessed as late apoptotic cells at 1.25 uM after 24 hrs by Annexin V-FITC/propidium iodide staining based flow cytometry (reference value: 5.4%); assay type: functional
[31] = Cell cycle arrest in human DU145 cells assessed as accumulation at G0/G1 phase at 2.5 uM after 24 hrs by propidium iodide staining-based flow cytometry (reference value: 62.81%); assay type: functional; conditions: DU-145; in short: as §2
[32] = tested on: DU-145; experiment: Induction of apoptosis in human DU145 cells assessed as increase in intracellular reactive oxygen species after 6 hrs by DCFDA dye based spectrofluorometer; assay type: functional, cell-based

O=C1Nc2ccc(C(c3ccccc3)c3ccccc3)cc2/C1=C/c1cccc(OCc2cn(Cc3ccccc3)nn2)c1
Activity [1]: Active | Activity [2]: Dose-dependent effect | Activity [3]: 64.28% | IC50 [4]: 17.2 µM | Activity [5]: 4.41% | Activity [6]: 43.7% | IC50 [7]: 15.8 µM | Activity [8]: 1.82% | Activity [9]: Active | Activity [10]: Dose-dependent effect | Activity [11]: 12.6% | IC50 at 48 h [12]: 21.4 µM | Activity [13]: 27.6% | IC50 [14]: 3.7 µM | Activity [15]: Active | Activity [16]: 85.24% | Activity [17]: 12.7% | Activity [18]: Dose-dependent effect | viability at 2.5 µM [19]: 64.5% | Activity [20]: Active | Activity [21]: Active | Activity [22]: Active | IC50 [23]: 4.28 µM | Activity [24]: 13% | Activity [25]: 10.1% | Activity [26]: Active | Activity [27]: 25% | Activity [28]: 15.46% | Activity [29]: 18.3% | Activity [30]: 9.11% | Activity [31]: 14.8% | Activity [32]: Dose-dependent effect
